Measurements taken from ChEMBL document CHEMBL4368875, “Towards identifying potent new hits for glioblastoma” (Medchemcomm, 2018).

How the values were obtained:
[1] = tested on: U-251; experiment: Antiproliferative activity against human U251MG cells after 72 hrs by sulforhodamine B assay; assay type: functional, cell-based; conditions: U-251, 72 h
In short: (§1)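 Established GBM lines grown under conditions similar to the short-term cultures (Hams F10, 10% foetal calf serum, 37 °C, no CO₂). Seeded at 3000 cells per well and grown 48 h to exponential phase. Exposed 72 h to serial dilutions from DMSO stocks. Fixed in 10% TCA, stained with 0.4% SRB in 1% acetic acid, dye dissolved in 10mM Tris, absorbance 560nm. EC50 by non-linear variable-slope fit.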

[2] = Antiproliferative activity against human IN1528 cells after 72 hrs by sulforhodamine B assay; assay type: functional, cell-based; conditions: IN1528, 72 h
In short: (§2)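 Short-term cultures derived from about 10mg of adult GBM biopsy tissue, used at passages 10 to 14. Grown in Hams F10 with 10% foetal calf serum at 37 °C without CO₂. Seeded at 3000 cells per well, then grown 48 h to exponential phase. Treated 72 h with serial dilutions from DMSO stocks. SRB read-out at 560nm. EC50 from a variable-slope sigmoidal dose-response fit.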

[3] = Antiproliferative activity against human IN1760 cells after 72 hrs by sulforhodamine B assay; assay type: functional, cell-based; conditions: IN1760, 72 h; in short: as §2
[4] = tested on: U-87 MG; experiment: Antiproliferative activity against human U87MG cells after 72 hrs by sulforhodamine B assay; assay type: functional, cell-based, U-87MG ATCC; in short: as §1
[5] = Solubility of the compound in DMSO at >1250 uM; assay type: physicochemical
[6] = Antiproliferative activity against human IN1472 cells after 72 hrs by sulforhodamine B assay; assay type: functional, cell-based; conditions: IN1472, 72 h; in short: as §2

Cc1c(O)ccc(O)c1C
EC50 [1]: 17 µM

O=C1c2ccccc2C(=O)N1c1ccccc1O
EC50 [1]: 916 µM
EC50 [2]: 744 µM
EC50 [3]: 1080 µM

Cc1ccc(O)c(-c2cc3ccccc3[nH]2)c1
EC50 [1]: 21 µM
EC50 [2]: 29 µM
EC50 [3]: 32 µM

Oc1ccccc1-c1nc2ccccc2o1
EC50 [1]: 2260 µM
EC50 [4]: 52 µM
EC50 [3]: > 2500 µM

Oc1ccccc1-c1nc2ccccc2s1
EC50 [1]: > 1250 µM
solubility [5]: Insoluble
EC50 [2]: > 1250 µM
EC50 [6]: > 1250 µM
EC50 [4]: > 1250 µM
EC50 [3]: > 1250 µM

Oc1ccccc1-c1nc2ccccc2[nH]1
EC50 [1]: 23 µM
EC50 [2]: 25 µM
EC50 [3]: 36 µM

Oc1ccccc1-c1c[nH]c2ccccc12
EC50 [1]: 95 µM
EC50 [2]: 120 µM
EC50 [3]: 231 µM

Oc1ccccc1OCc1ccccc1
EC50 [1]: 304 µM
EC50 [2]: 193 µM
EC50 [3]: 371 µM

Oc1ccccc1-c1ccc2ccccc2c1
EC50 [1]: 92 µM
EC50 [2]: 104 µM
EC50 [4]: 48 µM
EC50 [3]: > 1000 µM

CCCCCCC(=O)Oc1ccccc1-c1cc2ccccc2[nH]1
EC50 [1]: 38 µM
EC50 [2]: 29 µM

CC(=O)Oc1ccccc1-c1cc2ccccc2[nH]1
EC50 [1]: 31 µM
EC50 [2]: 80 µM

Nc1ccccc1-c1cc2ccccc2[nH]1
EC50 [1]: 328 µM
EC50 [2]: 153 µM
EC50 [6]: 155 µM
EC50 [4]: 257 µM

O=C(Oc1ccccc1-c1cc2ccccc2[nH]1)c1ccccc1
EC50 [1]: 39 µM
EC50 [2]: 38 µM

Oc1ccc(-c2ccccc2)cc1
EC50 [1]: 102 µM
EC50 [2]: 85 µM
EC50 [3]: 81 µM

Oc1ccccc1-c1cc2ccccc2[nH]1 [2-(2'-HYDROXYPHENYL)-1H-INDOLE]
EC50 [1]: 130 µM
EC50 [2]: 99 µM
EC50 [6]: > 625 µM
EC50 [4]: 126 µM
EC50 [3]: 185 µM

COc1ccccc1-c1cc2ccccc2[nH]1 [2-(2'-METHOXYPHENYL)-1H-INDOLE]
EC50 [4]: > 625 µM

c1ccc(-c2cc3ccccc3[nH]2)cc1 [2-PHENYL-1H-INDOLE]
EC50 [1]: > 625 µM
EC50 [2]: > 625 µM
EC50 [6]: > 625 µM
EC50 [4]: > 625 µM
EC50 [3]: > 625 µM

Oc1ccccc1-c1ccccc1 [2-PHENYLPHENOL]
EC50 [1]: 372 µM
EC50 [2]: 361 µM
EC50 [3]: 236 µM

CC(=O)Oc1ccccc1C(=O)O [ASPIRIN]
EC50 [1]: 1340 µM
EC50 [2]: 787 µM
EC50 [6]: 1410 µM
EC50 [4]: 723 µM
EC50 [3]: > 4000 µM

COc1ccccc1O [GUAIACOL]
EC50 [1]: 1140 µM
EC50 [2]: 813 µM
EC50 [6]: 2020 µM
EC50 [4]: 492 µM
EC50 [3]: > 4000 µM

Oc1ccc(O)cc1 [HYDROQUINONE]
EC50 [1]: 57 µM

c1ccc2[nH]ccc2c1 [INDOLE]
EC50 [1]: > 625 µM
EC50 [2]: > 625 µM
EC50 [6]: > 625 µM
EC50 [4]: > 625 µM
EC50 [3]: > 625 µM

O=[N+]([O-])c1ccccc1O [NITROPHENOLATE]
EC50 [1]: 1250 µM
EC50 [2]: 890 µM
EC50 [4]: 888 µM
EC50 [3]: > 4000 µM

Cc1ccccc1O [ORTHOCRESOL]
EC50 [1]: 1560 µM
EC50 [2]: 744 µM
EC50 [6]: 1440 µM
EC50 [4]: 664 µM
EC50 [3]: > 4000 µM

Oc1ccccc1 [PHENOL]
EC50 [1]: 1230 µM
EC50 [2]: 747 µM
EC50 [6]: 1730 µM
EC50 [4]: 834 µM
EC50 [3]: > 4000 µM

NC(=O)c1ccccc1O [SALICYLAMIDE]
EC50 [1]: 1200 µM
EC50 [2]: 793 µM
EC50 [6]: 1390 µM
EC50 [4]: 760 µM
EC50 [3]: > 4000 µM
